From PubChem BioAssay
Calls of active or inactive are those of the source.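 Rule for the calls, unless noted: active = inhibition above 20% together with a positive visual image hit; inconclusive = visual image hit but inhibition not above 20%; inactive = no visual image hit.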

Key:
[1] = inhibitors of TNFa-induced NFkB p65 translocation, primary screen, imaging, HUVEC, MLSMR starter and 10KST1 sets (AID 438); conditions: HUVEC TNFa-induced p65 nuclear translocation; cell count: measured here: nuclei count (cytotoxicity indicator), at 2.08 µM; inhibition: at 2 µM, stronger effect = higher value, 0% TNFa-plus-vehicle, 100% no-TNFa wells;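 note: compound added about 3h40 before a 20 min TNFalpha stimulation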;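 for inhibition: signal is the nuclear over cytoplasmic p65 intensity ratio per well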
[2] = reduction of polyQ htt aggregates in cells – imaging, exon1htt(103Q)mCFP cells, high-content imaging, primary screen (AID 483;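 active = visual image review flags a hit and inhibition of aggregation exceeds 20%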;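 note: compound exposure lasted 3 days before fixation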;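 for nuclei count: percent of the per-plate median nuclei count of sample wells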); conditions: exon1htt(103Q)mCFP cell line, aggregate imaging, at 2 µM; inhibition of aggregation: stronger effect = higher value; nuclei count: measured here: cell count, toxicity
[3] = endothelial E-selectin expression blockers – imaging, HUVEC, immunofluorescence, MLSMR starter and 10KST1 sets, primary screen (AID 487;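 active = visually confirmed hit in the image check and inhibition above 20%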;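 for inhibition: signal is fraction of cell area covered by stained E-selectin grains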;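 for nuclei count: 100% = median nuclei count of all wells on the same plate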); conditions: HUVEC TNFalpha-induced E-selectin immunofluorescence imaging, at 2 µM; inhibition: stronger effect = higher value; nuclei count: measured here: cell number, toxicity
[4] = target: Voltage-gated potassium channel subunit beta-2 (Rattus norvegicus) (UniProt P62483); assay: inhibitors of rat Kvbeta2 reductase activity – biochemical, NADPH fluorescence, primary screen (AID 622;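 active = fluorescence slope higher than the sample average by over 3 SD, cut at about -0.22 in these data, passing the limit was not always enough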;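 note: slope of raw intensity against log time taken from 70 to 1610 s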); conditions: recombinant KvBeta, 4-cyanobenzaldehyde reduction, at 10 µM, stronger effect = higher value
[5] = target: Voltage-gated potassium channel subunit beta-2 (Rattus norvegicus) (UniProt P62483); assay: enhancers of rat Kvbeta2 NADPH turnover – biochemical, NADPH fluorescence, primary screen (AID 623;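 active = NADPH fluorescence slope more negative than the mean of all samples by about 3 SD, 99.7% confidence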;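 note: fluorescence intensity change per second fitted from 20 to 320 s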); conditions: Recombinant KvBeta, NADPH fluorescence decrease slope, 10 min; at 10 µM; stronger effect = lower value
[6] = target: Muscarinic acetylcholine receptor M4 (Homo sapiens) (UniProt P08173); assay: M4-linked GIRK flux change, two-sided – cell-based, HEK293 M4/GIRK, thallium flux, BTC-AM, M4 allosteric agonist project, primary screen (AID 625;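 active = fluorescence slope after compound addition differing from the mean of all tested samples at 99.7% confidence, mostly higher but some lower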;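 note: thallium influx through GIRK channels coupled to M4 in HEK293 cells with BTC-AM dye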); conditions: at 10 µM, actives lie on both sides
How it was run: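 Material: HEK293 cells with M4 receptor and GIRK channels; Times: cells overnight at 37 °C, BTC-AM loading 1 h, reads 2 min total; Technique: kinetic BTC-AM fluorescence sampled at 1 Hz, 10 s pre-addition baseline; Read-out basis: slope over 15–24 s of trace normalized to starting intensity; Controls: carbachol positive, DMSO negative.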

[7] = blockers of RIG-like receptor reporter activation – cell-based, Sendai virus stimulus, luciferase, 10K MLSCN set, TLR/RLR signaling modifier project, primary screen (AID 602276;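 active = inhibition at or above 50% at 10 µM; inactive = inhibition below 50%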;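 note: firefly luciferase from ISG56 promoter only with Renilla not read in this screen; 0% = Sendai virus plus DMSO and 100% = medium plus DMSO without virus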); conditions: HEK293 RL24 IRF3 luciferase reporter, at 10 µM, stronger effect = higher value
[8] = TLR3 IRF3 reporter activation blockers – cell-based, poly I:C stimulus, luciferase, 10K MLSCN set, primary screen (AID 602277;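 active = inhibition of the reporter signal at or above 50%; inactive = inhibition below 50%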); conditions: HEK293-TLR3 RL24 IRF3 luciferase reporter, at 10 µM, stronger effect = higher value

Chain of Voltage-gated potassium channel subunit beta-2 (Rattus norvegicus) (P62483 whole entry, looked up): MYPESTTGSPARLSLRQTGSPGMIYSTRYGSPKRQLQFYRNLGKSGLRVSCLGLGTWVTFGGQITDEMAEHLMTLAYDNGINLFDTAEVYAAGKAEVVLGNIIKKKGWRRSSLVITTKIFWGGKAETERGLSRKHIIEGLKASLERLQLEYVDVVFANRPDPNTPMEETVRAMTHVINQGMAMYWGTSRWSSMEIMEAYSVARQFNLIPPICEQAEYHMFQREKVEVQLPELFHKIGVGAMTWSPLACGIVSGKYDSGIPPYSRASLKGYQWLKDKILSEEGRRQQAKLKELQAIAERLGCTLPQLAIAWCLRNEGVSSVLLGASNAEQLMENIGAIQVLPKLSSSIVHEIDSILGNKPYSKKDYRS
Chain of Muscarinic acetylcholine receptor M4 (Homo sapiens) (P08173 whole entry, looked up): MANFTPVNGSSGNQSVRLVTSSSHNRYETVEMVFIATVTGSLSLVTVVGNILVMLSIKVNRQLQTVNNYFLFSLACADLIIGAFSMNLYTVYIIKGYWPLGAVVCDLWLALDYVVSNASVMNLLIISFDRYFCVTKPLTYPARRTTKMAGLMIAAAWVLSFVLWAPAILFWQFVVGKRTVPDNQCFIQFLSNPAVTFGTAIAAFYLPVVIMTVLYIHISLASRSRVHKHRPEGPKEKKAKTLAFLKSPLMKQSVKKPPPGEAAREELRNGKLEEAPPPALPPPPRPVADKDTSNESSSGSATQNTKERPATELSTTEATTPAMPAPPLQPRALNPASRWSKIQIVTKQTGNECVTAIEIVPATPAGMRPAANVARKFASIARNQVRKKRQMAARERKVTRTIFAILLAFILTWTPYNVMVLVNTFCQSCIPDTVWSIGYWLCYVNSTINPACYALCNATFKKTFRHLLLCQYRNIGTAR

Row | SMILES | cell count [1] | inhibition [1] | inhibition of aggregation [2] | nuclei count [2] [%] | inhibition [3] | nuclei count [3] [%] | fluorescence slope [4] | NADPH fluorescence slope [5] | fluorescence slope [6] | inhibition [7] | inhibition [8]
1 | O=C1CC(c2ccc(Cl)cc2)n2nc(N3C(=O)c4ccccc4C3=O)nc2N1 (stereo not drawn) | 346 | 11.4% (inactive) | -2.1% (inactive) | 104 | 30.5% (inactive) | 98.9 | -0.587 (inactive) | -3.9e-05 (inactive) | 0.00353 (inactive) | 16.6% (inactive) | 24.4% (inactive)
2 | Cc1cc(NC(=O)c2ccc3nc(-c4ccccc4)c(-c4ccccc4)nc3c2)no1 | 536 | -0.9% (inactive) | -14.8% (inactive) | 102 | -66.9% (inactive) | 106 | -0.463 (inactive) | -2.8e-05 (inactive) | 0.00551 (inactive) | -16% (inactive) | -16.7% (inactive)
3 | Cc1ccc(NC(=O)c2oc3ccc(S(=O)(=O)N4CCOCC4)cc3c2C)cc1C | 357 | -20.4% (inactive) | -20.5% (inactive) | 109 | -98.4% (inactive) | 133 | -0.278 (inactive) | 2.2e-05 (inactive) | 0.00768 (inactive) | 11% (inactive) | 13.9% (inactive)
4 | Cc1ccccc1N1CC(c2nc3ccccc3[nH]2)CC1=O (stereo not drawn) | 385 | 3% (inactive) | -1.2% (inactive) | 107 | -7.2% (inactive) | 110 | -0.478 (inactive) | -1.5e-05 (inactive) | 0.0056 (inactive) | -2.87% (inactive) | 98.3% (active)
5 | Cc1ccc(-c2nnn(CC(=O)N(CC(=O)NCC3CCCO3)c3ccccc3)n2)o1 (stereo not drawn) | 618 | -3.6% (inactive) | -12.2% (inactive) | 85.7 | -161% (inactive) | 106 | -0.584 (inactive) | -1.6e-05 (inactive) | 0.00876 (inactive) | 1.41% (inactive) | 5.51% (inactive)
6 | N#C/C(C(=O)N1CCOCC1)=C1/SC=C(c2ccccc2)N1c1ccccc1 | 327 | -5.5% (inactive) | 13.8% (inactive) | 96.2 | -118% (inactive) | 118 | -0.277 (inactive) | -3e-05 (inactive) | 0.00553 (inactive) | 12.4% (inactive) | 26.4% (inactive)
7 | CN(c1ccccc1)C(c1ccc(F)cc1)c1nnnn1CC1CCCO1 (stereo not drawn) | 762 | -2.9% (inactive) | -1.8% (inactive) | 100 | -61.8% (inactive) | 132 | -0.288 (inactive) | -1.6e-05 (inactive) | 0.00686 (inactive) | 16% (inactive) | 42.3% (inactive)
8 | CS(=O)(=O)c1ncc(Cl)c(C(=O)Nc2ccc(N3CCOCC3)cc2)n1 | 351 | -2.1% (inactive) | -35.6% (inactive) | 112 | 24.9% (inactive) | 111 | -0.46 (inactive) | 2.2e-05 (inactive) | 0.00607 (inactive) | 21.4% (inactive) | 62.8% (active)
9 | Cc1cncn1CCc1nc2c3ccccc3nc(=S)n2[nH]1 | 537 | 0% (inactive) | 4.4% (inactive) | 67.3 | -141% (inactive) | 110 | -0.432 (inactive) | 1.4e-06 (inactive) | 0.00558 (inactive) | 17% (inactive) | 28.8% (inactive)
10 | COc1cccc(-c2cc(C(F)(F)F)n3nc(N)nc3n2)c1 | 814 | -0.8% (inactive) | 18.9% (inactive) | 90.5 | 31.9% (inactive) | 98.9 | -0.449 (inactive) | -5e-05 (inactive) | 0.00414 (inactive) | 6.21% (inactive) | -0.814% (inactive)
11 | O=C(Nc1ccc2c(c1)OCO2)c1ccc(Br)c(S(=O)(=O)N2CCCC2)c1 | 660 | -5.2% (inactive) | -2% (inactive) | 103 | -99.5% (inactive) | 90.4 | -0.505 (inactive) | -6.5e-05 (inactive) | 0.0042 (inactive) | -20.9% (inactive) | -15.4% (inactive)
12 | COc1cccc(-n2c(SCC(=O)OC(C)C)nnc2-c2cccnc2)c1 | 402 | -3.3% (inactive) | -5.3% (inactive) | 96.8 | -29.7% (inactive) | 113 | -0.459 (inactive) | -4.2e-05 (inactive) | 0.00575 (inactive) | 9.67% (inactive) | 13.7% (inactive)
13 | CCS(=O)(=O)c1nc2ccccc2n1CC(=O)N1CCOCC1 | 581 | -4.1% (inactive) | -22.2% (inactive) | 95.9 | -85.4% (inactive) | 98.1 | -0.589 (inactive) | -3e-05 (inactive) | 0.00736 (inactive) | 16.1% (inactive) | 10.7% (inactive)
14 | CCCCCn1c(=O)[nH]c2cc(C(=O)NCCN3CCOCC3)ccc2c1=O | 355 | -1% (inactive) | 18% (inactive) | 104 | -15.3% (inactive) | 120 | -0.323 (inactive) | -3.7e-05 (inactive) | 0.00658 (inactive) | 5.81% (inactive) | 9.94% (inactive)
15 | N#CCCCN1C(=O)C(O)(CC(=O)c2ccc3c(c2)OCCO3)c2ccccc21 (stereo not drawn) | 698 | -8.8% (inactive) | -16.7% (inactive) | 100 | -15.5% (inactive) | 112 | -0.567 (inactive) | 1.9e-06 (inactive) | 0.0053 (inactive) | 7.56% (inactive) | 11.6% (inactive)
16 | CCCn1c(=N)n(CCOc2ccc(OC)cc2)c2ccccc21 | 665 | 21.3% (inactive) | 5.9% (inactive) | 92.6 | 15.1% (inactive) | 139 | -0.466 (inactive) | -4.2e-05 (inactive) | 0.00387 (inactive) | 20.2% (inactive) | 15.4% (inactive)
17 | COc1ccc(N(CC(=O)N2CCN(Cc3ccc4c(c3)OCO4)CC2)S(C)(=O)=O)cc1OC | 359 | 5% (inactive) | 2.1% (inactive) | 120 | -52.6% (inactive) | 112 | -0.538 (inactive) | -1.7e-05 (inactive) | 0.00506 (inactive) | 21.2% (inactive) | 20.2% (inactive)
18 | Cc1ccc(S(=O)(=O)NCCCNC(=O)N2CCOCC2)cc1 | 769 | -4.3% (inactive) | 1.3% (inactive) | 104 | -103% (inactive) | 129 | -0.461 (inactive) | -4.9e-05 (inactive) | 0.00502 (inactive) | 17.8% (inactive) | 16.7% (inactive)
19 | C[C@H](NC(=O)Nc1ccccc1F)C(=O)O | 294 | -8.5% (inactive) | 4.9% (inactive) | 86 | -78.4% (inactive) | 138 | -0.602 (inactive) | 5.1e-05 (inactive) | 0.00462 (inactive) | 14.6% (inactive) | 24.2% (inactive)
20 | COCCSc1ccccc1C(=O)Nc1cc(C)on1 | 587 | 3.3% (inactive) | -4.3% (inactive) | 92.3 | 22.8% (inactive) | 90.6 | -0.568 (inactive) | -2.5e-05 (inactive) | 0.00516 (inactive) | 14.3% (inactive) | 20.9% (inactive)
21 | O=C(CN1C(=O)C2CC=C(Cl)CC2C1=O)Nc1ccc(C(=O)O)cc1 (stereo not drawn) | 442 | 3.4% (inactive) | 10.1% (inactive) | 110 | -205% (inactive) | 122 | -0.569 (inactive) | -7.9e-05 (inactive) | 0.00409 (inactive) | 19.2% (inactive) | 20.6% (inactive)
22 | COc1ccc(OC)c(S(=O)(=O)Nc2ccccc2C(=O)O)c1 | 702 | -4.4% (inactive) | 0% (inactive) | 100 | 35.6% (inactive) | 85.9 | -0.569 (inactive) | 1.5e-05 (inactive) | 0.0048 (inactive) | 23.8% (inactive) | 18.9% (inactive)
23 | CCn1c(=S)sc2nc(C)sc21 | 266 | 1.3% (inactive) | -4.4% (inactive) | 76.2 | -38.4% (inactive) | 124 | -0.598 (inactive) | 3.2e-06 (inactive) | 0.00458 (inactive) | 13.4% (inactive) | 15% (inactive)
24 | CCOC(=O)c1cc(-c2ccc(Cl)s2)nc2c1c(C)nn2C | 473 | -11% (inactive) | -13.7% (inactive) | 95 | -142% (inactive) | 106 | -0.494 (inactive) | -1.5e-05 (inactive) | 0.00338 (inactive) | 8.23% (inactive) | -18.9% (inactive)
25 | CCn1c(SCC(=O)Nc2nccs2)nnc1-c1ccncc1 | 331 | -1.4% (inactive) | -8.7% (inactive) | 110 | -20.2% (inactive) | 129 | -0.454 (inactive) | -2.4e-05 (inactive) | 0.00633 (inactive) | 14.8% (inactive) | 21.3% (inactive)
26 | O=C(CN1C(=O)COc2ccccc21)NCCCN1CCN(Cc2ccccc2)CC1 | 470 | -2.6% (inactive) | 0.5% (inactive) | 91.9 | -131% (inactive) | 232 | -0.581 (inactive) | -8.3e-06 (inactive) | 0.00512 (inactive) | -9.51% (inactive) | -8.02% (inactive)
27 | CCNC(=O)CC1C(=O)N(c2ccc(F)cc2)C(=O)N1CCC(C)C (stereo not drawn) | 357 | -10.8% (inactive) | 17.4% (inactive) | 92.3 | -21.1% (inactive) | 106 | -0.525 (inactive) | -5.9e-06 (inactive) | 0.00457 (inactive) | 4.4% (inactive) | 15.9% (inactive)
28 | C=CCSc1nc2c(c(=O)[nH]c(=O)n2C)n1C(C)C | 309 | -11.3% (inactive) | -2.8% (inactive) | 110 | 33% (inactive) | 97.6 | -0.579 (inactive) | 8.7e-06 (inactive) | 0.00565 (inactive) | 2.75% (inactive) | 14.4% (inactive)
